Only some compounds are listed: those with a hit (about 3.1% of all), similar ones and a draw of the others.
OX1R antag-1: antagonists of human orexin 1 receptor (OX1R). 330,000 tested, 1.8% active. Orexin/Hypocretin receptor type 1 (Homo sapiens), O43613. AID 485270, 2010. inhibition, % at 6.6 µM. OX1R-expressing cells, FRET antagonist read-out; in the data active means inhibition mostly above about 38%, no sharp cut-off; inactive means mostly below about 40%;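 further: 0% = agonist challenge alone and 100% = reference antagonist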
Target sequence (O43613 whole entry, looked up): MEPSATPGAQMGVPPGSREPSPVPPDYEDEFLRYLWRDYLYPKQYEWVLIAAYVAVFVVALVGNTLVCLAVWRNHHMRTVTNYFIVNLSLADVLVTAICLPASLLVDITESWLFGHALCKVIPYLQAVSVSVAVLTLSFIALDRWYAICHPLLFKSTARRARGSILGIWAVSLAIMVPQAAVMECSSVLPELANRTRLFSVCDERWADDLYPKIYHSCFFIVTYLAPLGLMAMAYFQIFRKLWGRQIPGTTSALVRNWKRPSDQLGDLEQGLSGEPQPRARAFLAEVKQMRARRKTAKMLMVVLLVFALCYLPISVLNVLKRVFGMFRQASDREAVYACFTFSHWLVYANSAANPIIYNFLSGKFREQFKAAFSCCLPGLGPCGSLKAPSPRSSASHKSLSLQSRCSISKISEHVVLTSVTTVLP
CHO parental Ca: ATP-evoked calcium signal inhibitors, parental CHO, primary screen, counter-screen for OX1R antagonist project, cell-based, fluorescence, Fluo-8 calcium dye. parental CHO-K1, ATP-induced calcium, Fluo-8 fluorescence. inhibition, % at 5.6 µM. 330,000 tested, 0.63% active. AID 463079, 2010;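 active means inhibition above that plate's mean sample inhibition plus 3 SD, cut at about 26% in these data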;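 further: 0% = ATP-challenged DMSO wells and 100% = DMSO wells without ATP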
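Assay system: parental CHO cells; Read-out basis: percent inhibition of ATP-evoked calcium rise, normalized to controls; Benchmarks: ATP and no-ATP DMSO wells; Compound dosing: single nominal dose of 5.6 µM per compound; Signal: Fluo-8 calcium dye fluorescence; Also added: ATP as calcium-mobilizing challenge; Repeats: singlicate.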
GPR7 antag: GPR7 receptor antagonists, primary screen, cell-based, fluorescence, single concentration; inhibition, % at 4.4 µM; GPR7-expressing cells, fluorescence antagonist assay; 290,000 tested, 1.1% active; in the data active means inhibition above about 16%, passing the limit was not always enough;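 further: cells stimulated with the agonist NPW; 0% = agonist with vehicle and 100% = vehicle without agonist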
GalR3 antagonist: GalR3 antagonists in HEK293 cells, primary screen, cell-based, fluorescence readout. Galanin receptor type 3 (Homo sapiens), O60755. HEK293 GalR3-CNG cAMP membrane potential fluorescence; galR3 body fused to GalR1 C-terminus. inhibition, % at 3 µM. 360,000 tested, 0.44% active;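 active means inhibition above the screen-wide average plus 3 SD, cut at about 13% in these data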;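 further: forskolin and galanin both at EC90 stimulate the cells; cAMP rise reported by CNG channel membrane potential dye signal; 0% = forskolin plus galanin with DMSO and 100% = forskolin alone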
OX1R antag-2: OX1R (HCRTR1) antagonists, primary screen, fluorescence, CHO/OX1R cells, Fluo-8 calcium, orexin A | Fluo-8 calcium fluorescence | inhibition, % at 5 µM | 330,000 tested, 0.43% active | AID 434989, 2010;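 active means inhibition above its plate's threshold, mean inhibition of all tested compounds on the plate plus 3 SD, cut at about 37% in these data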;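 further: 0% = orexin A challenge wells and 100% = SB-334867-A antagonist wells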
GPR7 antag cf: GPR7 receptor antagonists, confirmation, cell-based, fluorescence, single concentration | shares compounds with GPR7 antag | GPR7-expressing cells, calcium fluorescence antagonist mode | inhibition, % at 4.4 µM | 2,400 tested, 52% active; in the data active means inhibition above about 24%;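 further: stimulated with the GPR7 agonist NPW; 0% = agonist plus vehicle and 100% = vehicle alone without agonist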
MCHR1 antag: MCHR1 antagonists in cells, counter-screen for GPR7 antagonist project, cell-based, fluorescence, human; shares compounds with GPR7 antag; MCHR1-expressing cells, fluorescence antagonist assay; inhibition, % at 4.4 µM; 2,400 tested, 62% active; AID 2148, 2009; in the data active means inhibition above about 22%;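 further: 0% = vehicle with agonist and 100% = vehicle without agonist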
The depositor's hits bear a star; . = no result shown.

SMILES	OX1R antag-1	CHO parental Ca	GPR7 antag	GalR3 antagonist	OX1R antag-2	GPR7 antag cf	MCHR1 antag
O=C(CCn1c(=O)oc2ccccc21)NCc1ccco1	0	-1	1	.	-16	.	.
CN1C(=O)C(CC(=O)Nc2ccc(F)cc2)N(CCCc2ccccc2)C1=S (stereo unspecified)	52	4	26*	0	48*	24*	41*
CCOC(=O)c1sc(NC(=O)CC(C)c2ccccc2)nc1C (stereo unspecified)	37	-7	34*	-15	-4	37*	28*
O=C(NCC1CC1(Cl)Cl)Nc1ccc(Cl)c(Cl)c1 (stereo unspecified)	39	33*	33*	-8	2	13	58*
CC(C)C[C@H]1CN=C(Nc2ccccc2)N1CCCC1CCCCC1	15	-21	55*	-5	-42	53*	39*
CCNC(=S)Nc1ccc(Oc2ccccc2)cc1	17	-16	12	2	-9	.	.
CCCSc1ccc2nc(NC(=O)OC)[nH]c2c1	12	-5	29*	-1	-5	40*	28*
CC1CN(c2oc(COc3ccc(Cl)cc3Cl)nc2C#N)CC(C)O1 (stereo unspecified)	13	-19	40*	-3	-39	24*	28*
CCN(CC(=O)Nc1cccc(C#N)c1)CC(=O)Nc1cccc(OC)c1	21	-20	27*	-3	-18	30*	17
CCOC(=O)c1sc(NC(=O)CCc2ccccc2)nc1C	27	-12	1	-12	-21	.	.
CCCNC(=O)c1nnsc1S(=O)(=O)c1ccc(Cl)cc1	.	.	35*	-3	.	79*	102*
CCCCNc1c2c3c(cccc3n(C)c1=O)C(=O)c1ccccc1-2	12	77*	21*	.	91*	65*	81*
Cc1cccc(N2C(=O)c3cccc4c(N5CCCCC5)c([N+](=O)[O-])cc(c34)C2=O)c1C	-1	-9	-8	2	-19	.	.
CCC(C(=O)NCc1ccco1)n1nc(C)n2c(cc3occc32)c1=O (stereo unspecified)	12	-14	-14	1	-12	.	.
O=C(c1cc[n+]([O-])cc1)N1CCc2c([nH]c3ccccc23)C1c1ccccc1Cl (stereo unspecified)	13	-17	31*	-4	-7	12	7
Cc1cccc(NC(=O)C2C(c3ccccc3)C2(Cl)Cl)c1 (stereo unspecified)	27	17	-18	11	-7	.	.
CSc1ccc(NC(=O)NCCCN2CCC(Cc3ccccc3)CC2)cc1	-9	2	29*	-12	-17	26*	33*
CC(=O)/C(N=Nc1c(C)n(C)n(-c2ccccc2)c1=O)=C(\C)O	35	-8	28*	-6	-4	0	-4
CCCCn1c(=N)n(CC(O)c2ccccc2)c2ccccc21 (stereo unspecified)	16	-20	31*	-8	-27	4	9
NS(=O)(=O)c1cccc(NC(=O)COC(=O)CCc2ccccc2)c1	17	-2	3	-7	-16	.	.
CC(Oc1ccc(Cl)cc1Cl)C(=O)OCC(=O)c1c(N)n(C)c(=O)n(C)c1=O (stereo unspecified)	10	-18	.	-5	6	.	.
NC(=O)c1cc(-c2ccccc2)nc(N2CCOCC2)n1	22	-4	-10	-4	-10	.	.
COCCNC(=S)Nc1ccc(S(=O)(=O)Nc2ncccn2)cc1	5	4	25*	4	2	-8	-6
COc1ccc(CC(=O)OCC(=O)Nc2ccc(Cl)cc2C)cc1	12	-16	.	-3	-11	.	.
CCSc1nsc(NC(=O)Nc2cccc(OC)c2)n1	52*	43*	28*	-4	29	37*	61*
SMILES	OX1R antag-1	CHO parental Ca	GPR7 antag	GalR3 antagonist	OX1R antag-2	GPR7 antag cf	MCHR1 antag
O=C(c1ccccc1[N+](=O)[O-])N1CCN(c2ccc(N3CCOCC3)nn2)CC1	44	-5	.	-4	2	.	.
CCC(NC(=O)c1[nH]c(C)c(C(C)=O)c1C)c1ccc(Br)cc1 (stereo unspecified)	7	-18	29*	-9	-4	-7	10
COc1ccc(CNCC(O)(c2ccc(Cl)cc2)c2ccc(Cl)cc2)cc1	9	-16	31*	2	-21	39*	56*
CC1(c2ccc(OC(F)F)cc2)NC(=O)N(CC(=O)Nc2ccc(OC(F)F)cc2)C1=O (stereo unspecified)	-5	36*	86*	-5	53*	88*	86*
O=C(Cn1c(-c2ccccc2)noc1=O)Nc1ccc(S(=O)(=O)N2CCOCC2)cc1	0	-7	16	-4	13	.	.
CNCC(O)Cn1c(C(F)(F)F)nc2ccccc21 (stereo unspecified)	20	-18	31*	-5	-20	-6	19
CCCCN1C(=O)C(NC(C)=O)c2cc(Br)ccc21 (stereo unspecified)	3	-25	53*	-6	-27	26*	19
CC(OC(=O)c1ccc2ncsc2c1)C(=O)Nc1cccc(Cl)c1 (stereo unspecified)	4	-8	.	-8	-1	.	.
O=C(Cc1ccccc1)NNC(=O)c1ccc(Br)o1	.	.	5	1	.	.	.
COc1cc(C(=O)Nc2ccn(C)n2)ccc1OC(F)F	6	-8	.	1	-5	.	.
COc1ccc2[nH]c(=O)c(CN(C(=O)c3ccccn3)C3CCCCC3)cc2c1	15	-22	23*	0	-12	9	-11
COc1ccc(NC(=O)C(C)N2c3cccc4cccc(c34)S2(=O)=O)cc1 (stereo unspecified)	23	-20	-19	-6	-27	.	.
Cc1ccccc1C(=O)Nc1ccnn1C1CCN(Cc2cccnc2)CC1	17	-6	-8	-1	-20	.	.
CC1CCCC(C)N1C(=O)c1ccc(S(=O)(=O)NCc2ccco2)cc1 (stereo unspecified)	26	19	31*	-9	-31	4	23*
COc1ccc(Cc2nc3ccc(C(=O)NCCc4ccccn4)cc3o2)cc1OC	18	-1	22*	-1	-15	1	14
CC(C)(C)c1nnc(N/N=C/c2cc(Br)ccc2O)n(N)c1=O	14	-5	-9	-11	9	.	.
Cc1cc(C(=O)Nc2ccc(Cl)cc2)c(C)n1Cc1cccs1	15	-21	-5	-1	-15	.	.
CC1c2cc3c(cc2CCN1C(=O)c1cccc(Cl)c1)OCCCO3 (stereo unspecified)	19	-27	1	-2	-15	.	.
Cn1c(=O)n(CC(=O)NCC2CCCO2)c(=O)c2c3c(sc21)CCCC3 (stereo unspecified)	17	-22	-11	1	-26	.	.
CNC(=O)CCn1nc(-c2ccc(Cl)cc2)c2ccccc2c1=O	34	-7	24*	-5	-39	-13	-1

Screens as filed in PubChem.
